Compound activity from PubChem.
Rows were chosen to be rich in hits. Some 2.4% of all compounds tested hit in one or more screens of this group.
SUMO1-SIM PPI – SUMO1-SIM interaction modulation. AID 602429. P63165. SUMO1 binding to a labelled peptide, TR-FRET, 1 h. 360,000 compounds, 0.33% hits. inhibition, % at 20 µM; in the data active = inhibition above about 37%
Target sequence (P63165 whole entry, looked up): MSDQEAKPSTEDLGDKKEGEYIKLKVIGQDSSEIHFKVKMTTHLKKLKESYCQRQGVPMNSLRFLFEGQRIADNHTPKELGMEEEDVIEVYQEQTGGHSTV
DNMT1 block – blocks human DNA methyltransferase DNMT1; DNMT1 molecular beacon, Hinp1I cleavage, fluorescence; 360,000 compounds, 0.83% hits; inhibition (reported as % activation of signal), % at 10 µM; AID 588458; in the data active = inhibition above about 50%
LMPTP inh – LMPTP (human) inhibition. P24666. recombinant LMPTP-A, OMFP fluorogenic substrate, fluorescence intensity. inhibition, % at 20 µM. 360,000 compounds, 0.22% hits;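 active = compounds that cut the enzyme signal by at least half of the control window in the single-dose screen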;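 also: plate controls were DMSO wells with enzyme plus substrate for no effect and substrate without enzyme for full effect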
Target sequence (P24666 whole entry, looked up): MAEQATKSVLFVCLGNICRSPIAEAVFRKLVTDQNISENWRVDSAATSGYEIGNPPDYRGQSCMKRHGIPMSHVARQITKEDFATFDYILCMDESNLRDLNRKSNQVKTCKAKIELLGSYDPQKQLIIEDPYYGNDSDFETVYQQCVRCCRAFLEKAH
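Test system: LMPTP-A, protein tyrosine phosphatase of low molecular weight; Input: 0.625 nM enzyme; Incubation: 50 min dark incubation at room temperature; Signal: endpoint fluorescence intensity from OMFP dephosphorylation; Read-out basis: % inhibition versus control wells.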
STEP inh – inhibitors of human striatal-enriched phosphatase STEP; recombinant STEP, OMFP fluorogenic substrate, fluorescence; AID 588621; inhibition, % at 20 µM; P54829; 360,000 compounds, 0.25% hits;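 active = inhibition at 20 µM, scaled per plate between control wells, above about 37%, limit read from the data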;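 also: 0% = DMSO with enzyme and substrate and 100% = substrate only without enzyme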
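System: isolated STEP enzyme; schedule: 20 min enzyme reaction at room temperature, protected from light; medium: Bis-Tris buffer pH 6.0, 2.5 mM DTT, 0.005% Tween 20; signal: fluorescence, 480/540 nm; dosing: single compound dose of 20 µM, 1% DMSO final; also added: OMFP substrate, 25 µM final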
Scp-1 inhibitor – Scp-1 (human) phosphatase inhibition | 340,000 compounds, 0.88% hits | Recombinant Scp1, phosphopeptide, malachite green phosphate absorbance | Q9GZU7 | inhibition, % at 20 µM;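 active = inhibition above about 50% at 20 µM, limit read from the data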;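 also: plate controls were DMSO wells with enzyme for no effect and wells lacking enzyme for full effect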
Target sequence (Q9GZU7 76-261 limits assumed): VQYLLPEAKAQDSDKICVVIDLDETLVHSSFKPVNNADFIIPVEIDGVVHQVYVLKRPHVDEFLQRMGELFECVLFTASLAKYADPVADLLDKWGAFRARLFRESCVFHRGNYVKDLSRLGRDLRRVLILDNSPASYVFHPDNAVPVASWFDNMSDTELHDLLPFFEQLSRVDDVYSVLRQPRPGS
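assay system = SCP-1 phosphatase catalytic domain, residues 76-261 | buffer or medium = 50 mM Tris acetate pH 5.5, 0.005% Tween-20, 10 mM MgCl2 | incubation = enzyme reaction 45 min at room temperature, colour 5 min, stabilisation 30 min | signal = Phosphate-binding colour reagent, absorbance read at 630 nm | measure = % inhibition at 20 µM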
NadD inh – inhibitors of Staphylococcus aureus NadD; purified NadD enzyme, colorimetric absorbance read-out; inhibition, % at 20 µM; 360,000 compounds, 0.78% hits; AID 602399; in the data active = inhibition above about 26%
The depositor's hits bear a star; · = no result given.

SMILES	SUMO1-SIM PPI	DNMT1 block	LMPTP inh	STEP inh	Scp-1 inhibitor	NadD inh
CCOc1ccc(C(=O)NCC(=O)NC(C)c2ccc(-n3ccnc3)cc2)cc1OCC (centres undefined)	45.0*	0.6	-0.5	-2.5	-1.8	1.3
C[C@@H]1CN([C@@H](C)CO)C(=O)c2cccc(NS(C)(=O)=O)c2O[C@H]1CN(C)Cc1ccc(Oc2ccccc2)cc1	-1.1	-9.0	-1.3	-0.8	1.7	2.6
NC(=O)c1ccc(NCCc2cccs2)cc1	39.0*	-3.1	-0.6	-0.9	·	-4.5
CCCCOC(=O)c1ccc(N=Nc2c(C)c(C#N)c(O)[nH]c2=O)cc1	-22.7	2.9	2.1	-9.7	-12.6	51.6*
O=C1CCCN1CCCNc1nc(NCc2cccs2)nc2ccsc12	0.7	-0.2	74.0*	0.9	·	4.3
CCN(CC(=O)NCc1cccnc1)S(=O)(=O)c1ccc(OC)cc1	6.8	-1.8	-1.7	3.2	3.7	2.0
COCCCn1c(SCC(=O)Nc2ccc(C)cc2)nc2ccccc2c1=O	-0.7	-3.9	-0.3	-4.3	-5.1	-2.2
Cc1ccc(/C=C2/SC(=S)N(c3ccc(S(=O)(=O)Nc4nccs4)cc3)C2=O)cc1	9.8	-0.2	-0.2	1.5	-15.9	62.3*
C#CCOCCOCCOCCNc1nc(N2CCN(C(=O)CCCCCCCCCCNC(=O)[C@H]([C@@H](C)CC)n3cc(CCCCCN)nn3)CC2)nc(N2CCN(C(=O)CCCCCCCCCCNC(=O)[C@@H]([C@H](C)O)n3cc(C)nn3)CC2)n1	-52.5	-101.9	2.3	2.5	26.6	32.6*
C/C(=N\NC(=O)c1cc(O)ccc1O)c1cccc(NC(=O)c2ccc(Cl)cc2)c1	43.8*	-13.3	44.0	12.4	48.8	11.3
Cc1ccc(OCC(=O)NNC(=S)NC(=O)C(C)(C)C)c(Br)c1	6.0	3.5	0.0	-1.3	0.8	-1.7
CCCCn1c(N)c(N(CCC(C)C)C(=O)c2cc(-c3ccco3)nc3ccccc23)c(=O)[nH]c1=O	0.9	37.2	9.2	11.5	61.4*	6.6
O=C(COC(=O)/C=C/c1cccc(C(F)(F)F)c1)NC(=O)NCc1ccccc1	4.4	3.2	-0.9	0.4	-9.5	-5.0
COc1ccc(Nc2nc(N3CCCC3)c3ccccc3n2)cc1	4.2	17.2	51.4*	3.1	3.6	1.5
O=C(CCCN1C(=O)C(c2ccccc2)Oc2cccnc21)NCc1ccc(F)cc1 (centres undefined)	4.0	-6.0	0.8	0.0	-3.4	2.7
CC(C)C[C@@H](CN1CCC[C@@H]1CN1C(=S)NC[C@@H]1Cc1ccc(O)cc1)N1C[C@H](Cc2ccc(O)cc2)N(CC2CCCCC2)C1=S	3.5	-53.6	3.3	1.7	·	42.5*
O=[N+]([O-])c1ccc(O)c(/C=N/Nc2ncnc3c2cnn3-c2ccccc2)c1	19.4	-21.5	50.1*	10.4	11.5	17.9
Cc1ccc(/C=N/NC(=O)c2cc(-c3ccncc3)nc3ccccc23)o1	-17.9	3.6	-0.7	0.2	-8.3	-2.3
O=C1c2cccc3cc([N+](=O)[O-])cc(c23)C(=O)N1CCN1CCCC1	-21.2	70.5*	40.3	3.7	-1.8	-2.3
Cc1ccc2c(nc3s/c(=C\c4ccc(-c5ccccc5C(=O)O)o4)c(=O)n32)c1C	17.8	62.9*	10.5	34.3	76.2*	18.7
Cc1ccccc1OCC(=O)Nc1cccc2nsnc12	-8.1	14.4	-0.6	5.7	-9.6	-3.1
N#C/C(=C\c1ccc(C(=O)O)cc1)c1nc2sc3c(c2c(=O)[nH]1)CCCC3	31.2	43.4	26.6	-6.4	75.7*	13.1
C=C(C)Cn1c(SCC(=O)N/N=C/c2c(O)ccc3ccccc23)nc2ccccc2c1=O	-0.7	-12.5	3.6	2.4	18.6	34.8*
O=C1CCCN2N=C(SCC(=O)Nc3nccs3)SC2=N1	3.6	-3.9	2.1	0.2	34.8	1.0
CC1=NN(c2nc(-c3ccc(C)cc3)cs2)C(=O)C1N=Nc1cccc(O)c1 (centres undefined)	16.1	-8.4	2.8	2.0	-4.5	38.3*
SMILES	SUMO1-SIM PPI	DNMT1 block	LMPTP inh	STEP inh	Scp-1 inhibitor	NadD inh
CC1=NN(c2ccc(C)cc2)C(=O)/C1=C/c1ccc(-c2cc([N+](=O)[O-])ccc2O)o1	79.6*	41.0	24.7	7.1	20.5	27.0
Cc1ccc(C)c(S(=O)(=O)/N=C2\C=C(NS(=O)(=O)c3ccccc3)C(=O)c3ccccc32)c1	9.4	-11.6	2.0	-1.5	-1.8	29.1*
O=C1C=C(NCc2ccccc2)c2ccccc2C1=O	43.7*	84.4*	9.6	4.7	-1.4	2.0
Cc1ccc(/C=N/Nc2nncc(-c3ccccc3)n2)o1	-14.1	9.6	6.6	-1.8	-5.3	-2.2
CN(C)S(=O)(=O)c1cccc(C(=O)N2CCN(S(=O)(=O)c3ccc4c(c3)OCCO4)CC2)c1	-4.5	-0.2	-0.8	0.8	·	6.7
O=c1cc(CSc2nc(NCc3ccccc3)c3ccccc3n2)nc2ccc(Cl)cn12	-15.5	-2.4	53.3*	0.1	0.6	10.6
CCOC(=O)N=Nc1c2ccccc2c2nc3no[nH]c3nc12	-15.0	50.4*	5.3	1.7	-5.2	0.5
COc1cccc(C(=O)NNC(=O)c2ccc(NS(=O)(=O)c3cccs3)cc2)c1OC	7.7	0.7	-1.2	-1.3	-3.4	-0.4
O=C(NNC(=O)c1cc(-c2ccccc2)nc2ccccc12)c1csc(N2CCOCC2)n1	-6.8	3.0	1.2	2.4	-1.2	16.3
CC1(C(=O)NS(=O)(=O)c2ccc(Cl)cc2)CCN1C(=O)Cc1cccc2ccccc12 (centres undefined)	4.9	2.4	-2.2	0.7	·	-4.6
CCCN(C(=O)c1cc(-c2ccco2)nc2ccccc12)c1c(N)n(Cc2ccccc2)c(=O)[nH]c1=O	0.2	37.8	13.3	5.8	74.4*	11.9
CS(=O)(=O)N1CCC(Oc2ccccc2C(=O)NC(C2CC2)C2CC2)CC1	40.2*	5.0	-1.5	-2.2	-0.3	0.1
CCc1ccc(CNC(=O)CCS(=O)(=O)Cc2ccccc2F)cc1	3.5	0.8	-1.5	0.1	17.0	-8.1
CCCn1cc(S(=O)(=O)c2ccc(C)cc2)c(=O)c2cc(OC)c(OC)cc21	10.4	-2.4	0.2	0.2	0.3	0.8
O=C(O)CCC(=O)Nc1cc(C(F)(F)F)cc(C(F)(F)F)c1	44.3*	2.1	1.3	0.6	-5.0	5.8
CCN(CC)S(=O)(=O)c1cc(NC(=O)Cn2ncc(Cl)c(Cl)c2=O)ccc1C	-0.8	49.8	23.6	-0.8	88.7*	13.1
O=C(Nc1ccc2c(c1)OCO2)c1ccccc1	-0.6	-3.0	-0.9	-1.2	-5.3	-12.3
COC(=O)c1nnn(-c2nonc2N)c1CSc1nnc(N)s1	-6.8	-0.7	-3.2	1.6	-1.8	-8.2
COCCN(C(=O)COC(=O)c1cc2c(s1)CCC2)c1c(N)n(Cc2ccccc2)c(=O)[nH]c1=O	112.0*	100.6*	72.1*	95.9*	88.2*	10.7
